Measurements reported in ChEMBL document CHEMBL4665633, “Cereblon versus VHL: Hijacking E3 ligases against each other using PROTACs” (Bioorg Med Chem, 2019).
The source made the active and inactive calls. The rule behind the calls is not given here.

Experiments:
Type in all cases: cell-based
[1] = biological target: T1, Protein cereblon/von Hippel-Lindau disease tumor suppressor (Homo sapiens, UniProt P40337+Q96SW2); assay: Protac activity at VHL/CRBN in HEK293 cells assessed as induction of CRBN protein degradation after 4 hrs by Western blot analysis
Procedure, shortened: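 HEK293 cells seeded at 1 × 10⁶ per well overnight, exposed 4 h to a compound concentration series (0.1% v/v final DMSO), lysed in RIPA, and immunoblotted on equal Bradford-quantified protein. CRBN bands were normalised to β-tubulin and expressed relative to mean DMSO vehicle. DC50 was estimated by fitting band intensity against log[concentration].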
Target sequence in this assay (P40337 whole entry): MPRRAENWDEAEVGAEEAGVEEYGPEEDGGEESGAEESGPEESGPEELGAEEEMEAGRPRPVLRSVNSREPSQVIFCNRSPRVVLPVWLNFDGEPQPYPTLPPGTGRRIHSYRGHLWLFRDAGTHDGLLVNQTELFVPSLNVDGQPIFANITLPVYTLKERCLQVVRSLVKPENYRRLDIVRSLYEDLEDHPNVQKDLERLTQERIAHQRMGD
Target sequence in this assay (Q96SW2 whole entry): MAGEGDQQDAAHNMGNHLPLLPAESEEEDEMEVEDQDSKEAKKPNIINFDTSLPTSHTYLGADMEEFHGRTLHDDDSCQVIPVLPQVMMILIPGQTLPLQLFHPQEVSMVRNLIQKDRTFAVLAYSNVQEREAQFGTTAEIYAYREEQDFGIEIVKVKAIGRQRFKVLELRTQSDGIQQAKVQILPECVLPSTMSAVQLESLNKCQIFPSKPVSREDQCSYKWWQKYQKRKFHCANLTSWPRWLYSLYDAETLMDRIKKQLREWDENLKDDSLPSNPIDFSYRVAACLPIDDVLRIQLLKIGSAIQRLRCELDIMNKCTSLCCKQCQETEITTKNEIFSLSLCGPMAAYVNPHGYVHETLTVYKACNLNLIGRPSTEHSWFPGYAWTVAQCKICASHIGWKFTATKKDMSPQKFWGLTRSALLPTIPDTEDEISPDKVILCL

[2] = biological target: T1, Protein cereblon/von Hippel-Lindau disease tumor suppressor; assay: Protac activity at VHL/CRBN in HEK293 cells assessed as pVHL19 protein abundance at 1 uM after 2 hrs by Western blot analysis relative to DMSO
Procedure, shortened: (§1)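 HEK293 cells (DMEM, 10% FBS, penicillin/streptomycin, L-glutamine; 37 °C, 5% CO2; ≤30 passages) seeded at 1 × 10⁶ per well overnight, then treated with compound at 0.1% v/v final DMSO. Cells were lysed in RIPA with protease inhibitors and benzonase, then clarified. Equal Bradford-quantified protein was immunoblotted for CRBN/VHL. Bands were normalised to β-tubulin and expressed as % of mean 0.1% DMSO vehicle.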
Target sequence in this assay (P40337 whole entry, looked up): as the sequence (P40337 whole entry) above
Target sequence in this assay (Q96SW2 whole entry, looked up): as the sequence (Q96SW2 whole entry) above

[3] = biological target: T1, Protein cereblon/von Hippel-Lindau disease tumor suppressor; assay: Protac activity at VHL/CRBN in HEK293 cells assessed as pVHL30 protein abundance at 1 uM after 1 hr by Western blot analysis relative to DMSO; procedure, shortened: as §1
Target sequence in this assay (P40337 whole entry, looked up): as the sequence (P40337 whole entry) above
Target sequence in this assay (Q96SW2 whole entry, looked up): as the sequence (Q96SW2 whole entry) above

[4] = biological target: T1, Protein cereblon/von Hippel-Lindau disease tumor suppressor; assay: Protac activity at VHL/CRBN in HEK293 cells assessed as pVHL30 protein abundance at 1 uM after 24 hrs by Western blot analysis relative to DMSO; procedure, shortened: as §1
Target sequence in this assay (P40337 whole entry, looked up): as the sequence (P40337 whole entry) above
Target sequence in this assay (Q96SW2 whole entry, looked up): as the sequence (Q96SW2 whole entry) above

[5] = biological target: T1, Protein cereblon/von Hippel-Lindau disease tumor suppressor; assay: Protac activity at VHL/CRBN in HEK293 cells assessed as CRBN protein abundance at 1 uM after 1 hr by Western blot analysis relative to DMSO; procedure, shortened: as §1
Target sequence in this assay (P40337 whole entry, looked up): as the sequence (P40337 whole entry) above
Target sequence in this assay (Q96SW2 whole entry, looked up): as the sequence (Q96SW2 whole entry) above

[6] = biological target: T1, Protein cereblon/von Hippel-Lindau disease tumor suppressor; assay: Protac activity at VHL/CRBN in HEK293 cells assessed as CRBN protein abundance at 1 uM after 12 hrs by Western blot analysis relative to DMSO; procedure, shortened: as §1
Target sequence in this assay (P40337 whole entry, looked up): as the sequence (P40337 whole entry) above
Target sequence in this assay (Q96SW2 whole entry, looked up): as the sequence (Q96SW2 whole entry) above

[7] = biological target: T1, Protein cereblon/von Hippel-Lindau disease tumor suppressor; assay: Protac activity at VHL/CRBN in HEK293 cells assessed as pVHL19 protein abundance at 500 nM after 4 hrs by Western blot analysis relative to DMSO; procedure, shortened: as §1
Target sequence in this assay (P40337 whole entry, looked up): as the sequence (P40337 whole entry) above
Target sequence in this assay (Q96SW2 whole entry, looked up): as the sequence (Q96SW2 whole entry) above

[8] = biological target: T1, Protein cereblon/von Hippel-Lindau disease tumor suppressor; assay: Protac activity at VHL/CRBN in HEK293 cells assessed as pVHL19 protein abundance at 1000 nM after 4 hrs by Western blot analysis relative to DMSO; procedure, shortened: as §1
[9] = biological target: T1, Protein cereblon/von Hippel-Lindau disease tumor suppressor; assay: Protac activity at VHL/CRBN in HEK293 cells assessed as pVHL30 protein abundance at 1000 nM after 4 hrs by Western blot analysis relative to DMSO; procedure, shortened: as §1
[10] = biological target: T1, Protein cereblon/von Hippel-Lindau disease tumor suppressor; assay: Protac activity at VHL/CRBN in HEK293 cells assessed as CRBN protein abundance at 50 nM after 4 hrs by Western blot analysis relative to DMSO; procedure, shortened: as §1
[11] = biological target: T1, Protein cereblon/von Hippel-Lindau disease tumor suppressor; assay: Protac activity at VHL/CRBN in HEK293 cells assessed as CRBN protein abundance at 5000 nM after 4 hrs by Western blot analysis relative to DMSO; procedure, shortened: as §1
[12] = biological target: T1, Protein cereblon/von Hippel-Lindau disease tumor suppressor; assay: Protac activity at VHL/CRBN in human HeLa cells assessed as pVHL19 protein abundance at 1 uM after 1 hr by Western blot analysis relative to DMSO
Procedure, shortened: (§2)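 HeLa cells seeded overnight, then exposed to 1 µM compound (0.1% v/v DMSO final) over a time course. Cells were DPBS-washed and RIPA-lysed with protease inhibitors and benzonase; equal protein was loaded. Immunoblots for CRBN and VHL isoforms were quantified against β-tubulin and reported relative to the averaged 0.1% DMSO vehicle.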

[13] = biological target: T1, Protein cereblon/von Hippel-Lindau disease tumor suppressor; assay: Protac activity at VHL/CRBN in human HeLa cells assessed as pVHL19 protein abundance at 1 uM after 12 hrs by Western blot analysis relative to DMSO; procedure, shortened: as §2
[14] = biological target: T1, Protein cereblon/von Hippel-Lindau disease tumor suppressor; assay: Protac activity at VHL/CRBN in human HeLa cells assessed as pVHL30 protein abundance at 1 uM after 12 hrs by Western blot analysis relative to DMSO; procedure, shortened: as §2
[15] = biological target: T1, Protein cereblon/von Hippel-Lindau disease tumor suppressor; assay: Protac activity at VHL/CRBN in human HeLa cells assessed as CRBN protein abundance at 1 uM after 1 hr by Western blot analysis relative to DMSO
Procedure, shortened: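 HeLa cells (DMEM, 10% FBS, penicillin/streptomycin, L-glutamine; 37 °C, 5% CO2) seeded at 5 × 10⁵ per well overnight, then treated in 0.1% v/v final DMSO. Cells were lysed in RIPA with protease inhibitors and benzonase, and equal protein was run on SDS-PAGE/nitrocellulose blots probed with anti-CRBN. Bands were normalised to β-tubulin and expressed relative to mean 0.1% DMSO vehicle.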

[16] = biological target: T1, Protein cereblon/von Hippel-Lindau disease tumor suppressor; assay: Protac activity at VHL/CRBN in human HeLa cells assessed as pVHL19 protein abundance at 50 nM after 4 hrs by Western blot analysis relative to DMSO
Procedure, shortened: (§3)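 HeLa cells (5 × 10⁵, DMEM + 10% FBS, 37 °C, 5% CO₂, ≤30 passages) seeded overnight, then treated 4 h with compound at single or graded concentrations (0.1% v/v DMSO final). RIPA lysates equalised by Bradford; SDS-PAGE and anti-CRBN/anti-VHL immunoblots; bands normalised to β-tubulin and expressed as % of mean DMSO vehicle. DC₅₀ from fit of band intensity versus log[concentration].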

[17] = biological target: T1, Protein cereblon/von Hippel-Lindau disease tumor suppressor; assay: Protac activity at VHL/CRBN in human HeLa cells assessed as pVHL19 protein abundance at 500 nM after 4 hrs by Western blot analysis relative to DMSO; procedure, shortened: as §3
[18] = biological target: T1, Protein cereblon/von Hippel-Lindau disease tumor suppressor; assay: Protac activity at VHL/CRBN in human HeLa cells assessed as pVHL30 protein abundance at 100 nM after 4 hrs by Western blot analysis relative to DMSO; procedure, shortened: as §3
[19] = biological target: T1, Protein cereblon/von Hippel-Lindau disease tumor suppressor; assay: Protac activity at VHL/CRBN in human HeLa cells assessed as CRBN protein abundance at 5 nM after 4 hrs by Western blot analysis relative to DMSO; procedure, shortened: as §3
[20] = biological target: T1, Protein cereblon/von Hippel-Lindau disease tumor suppressor; assay: Protac activity at VHL/CRBN in human HeLa cells assessed as CRBN protein abundance at 50 nM after 4 hrs by Western blot analysis relative to DMSO; procedure, shortened: as §3
[21] = biological target: T1, Protein cereblon/von Hippel-Lindau disease tumor suppressor; assay: Protac activity at VHL/CRBN in human HeLa cells assessed as CRBN protein abundance at 100 nM after 4 hrs by Western blot analysis relative to DMSO; procedure, shortened: as §3
[22] = biological target: T1, Protein cereblon/von Hippel-Lindau disease tumor suppressor; assay: Protac activity at VHL/CRBN in human HeLa cells assessed as CRBN protein abundance at 1000 nM after 4 hrs by Western blot analysis relative to DMSO; procedure, shortened: as §3
[23] = biological target: T1, Protein cereblon/von Hippel-Lindau disease tumor suppressor; assay: Protac activity at VHL/CRBN in human HeLa cells assessed as pVHL30 protein abundance at 10 nM after 4 hrs by Western blot analysis relative to DMSO; procedure, shortened: as §3
[24] = biological target: T1, Protein cereblon/von Hippel-Lindau disease tumor suppressor; assay: Protac activity at VHL/CRBN in human HeLa cells assessed as reduction in CRBN protein level at 1 uM after 4 hrs by Western blot analysis; procedure, shortened: as §3
[25] = biological target: T1, Protein cereblon/von Hippel-Lindau disease tumor suppressor; assay: Protac activity at VHL/CRBN in human HeLa cells assessed as induction of CRBN degradation at 10 nM after 4 hrs by Western blot analysis relative to control; procedure, shortened: as §3
[26] = biological target: T1, Protein cereblon/von Hippel-Lindau disease tumor suppressor; assay: Protac activity at VHL/CRBN in human HeLa cells assessed as induction of CRBN degradation at 1 uM after 4 hrs by Western blot analysis relative to control; procedure, shortened: as §3

DC50 [1]: 0.23 µM | Activity [2]: 109% | Activity [3]: 88% | Activity [4]: 101% | Activity [5]: 14% | Activity [6]: 6% | Activity [7]: 113% | Activity [8]: 119% | Activity [9]: 127% | Activity [10]: 91% | Activity [11]: 25% | Activity [12]: 100% | Activity [13]: 93% | Activity [14]: 93% | Activity [15]: 57% | Activity [16]: 95% | Activity [17]: 106% | Activity [18]: 101% | Activity [19]: 85% | Activity [20]: 72% | Activity [21]: 70% | Activity [22]: 25% | Activity [23]: 64% | Activity [24]: Active | Activity [25]: 19% | %max [26]: 75% | Activity [26]: 64%
Structure (SMILES): Cc1ncsc1-c1ccc(CNC(=O)[C@@H]2C[C@@H](O)CN2C(=O)[C@@H](NC(=O)COCCCCCOCCOCCCCCOCC(=O)NCCNc2cccc3c2C(=O)N(C2CCC(=O)NC2=O)C3=O)C(C)(C)C)cc1 (some centres not stated)
